Values belong to the molecule of their own block, whether it stands above or below them. Calls of active or inactive are those of the source. The rule behind the calls is not given here.
How the values were obtained:
HeLa [1] = experiment: Antiproliferative activity against human HeLa cells assessed as cell growth inhibition after 48 hrs by MTT assay; assay type: functional, cell-based
Summary of the method: (§1)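 Cells grown at 37 °C with CO2 in RPMI-1640 or DMEM plus 10% FBS. Seeded at 2 × 10³ per well, attached 24 h, then medium changed. Compound exposure 48 h at 37 °C, DMSO 0.1% as vehicle. MTT added and incubated a further 4 h. Crystals dissolved, absorbance read at 570 nm. IC50 from curve fitting, mean ± SD of three independent experiments.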

HEK293 = experiment: Antiproliferative activity against human HEK293 cells assessed as cell growth inhibition after 48 hrs by MTT assay; assay type: cell-based; conditions: HEK293, 48 h; summary of the method: as §1
T47D = experiment: Antiproliferative activity against human T47D cells assessed as cell growth inhibition after 48 hrs by MTT assay; assay type: functional, cell-based
HT-29 = experiment: Antiproliferative activity against human HT29 cells assessed as cell growth inhibition after 48 hrs by MTT assay; assay type: functional, cell-based; conditions: HT-29, 48 h
HCT-116 = experiment: Antiproliferative activity against human HCT-116 cells assessed as cell growth inhibition after 48 hrs by MTT assay; assay type: functional, cell-based; conditions: HCT-116, 48 h; summary of the method: as §1
A549 = experiment: Antiproliferative activity against human A549 cells assessed as cell growth inhibition after 48 hrs by MTT assay; assay type: functional, cell-based; conditions: A549, 48 h; summary of the method: as §1
HepG2 = experiment: Antiproliferative activity against human HepG2 cells assessed as cell growth inhibition after 48 hrs by MTT assay; assay type: functional, cell-based; conditions: HepG2, 48 h; summary of the method: as §1
Tubulin (Homo sapiens) [2] = target: T1, Tubulin (Homo sapiens) (UniProt P68371+Q9H4B7+P0DPH7+P68366+Q13509+Q71U36+P04350+Q3ZCM7+P07437+P68363+Q9BQE3+Q6PEY2+Q13885+Q9BVA1+Q9BUF5); experiment: Inhibition of tubulin polymerization (unknown origin) at 10 uM measured after 30 mins every 1 min for 20 mins by spectrophotometric method; assay type: protein-complex assay
Summary of the method: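 Tubulin at 2 mg/mL in PEM buffer (100 mM PIPES pH 6.9, 1 mM MgCl2, 1 mM EGTA, 5% glycerol) preincubated on ice with compound or DMSO, then GTP added. After 0.5 h, A340 read every 1 min for 20 min at 37 °C. Plateau values used. Single-point inhibition at 10 µM; IC50 is the concentration halving polymerization at 20 min, mean ± SD of three experiments.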

Tubulin = experiment: Inhibition of tubulin polymerization (unknown origin) measured afer 30 mins every 1 min for 20 mins by spectrophotometric method; assay type: protein-complex assay, Homo sapiens
Summary of the method: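 Tubulin at 2 mg/mL in PEM buffer (100 mM PIPES pH 6.9, 1 mM MgCl2, 1 mM EGTA, 5% glycerol) preincubated on ice with compound or DMSO, then GTP added. After 0.5 h, A340 read every 1 min for 20 min at 37 °C. Plateau values used.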

HeLa [3] = experiment: Induction of apoptosis in human HeLa cells assessed as early apoptotic cells at 60 nM after 24 hrs by AnnexinV/PI-staining based flow cytometry (reference value: 2.87%)
HeLa [4] = experiment: Induction of apoptosis in human HeLa cells assessed as early apoptotic cells at 120 nM after 24 hrs by AnnexinV/PI-staining based flow cytometry (reference value: 2.87%)
HeLa [5] = experiment: Cell cycle arrest in human HeLa cells assessed as increase in cells accumulation at G2/M phase at 120 nM measured after 24 hrs by propidium iodide staining based flow cytometric analysis (reference value: 12.49 %); assay type: functional
HeLa [6] = experiment: Cell cycle arrest in human HeLa cells assessed as increase in cells accumulation at G2/M phase at 30 nM measured after 24 hrs by propidium iodide staining based flow cytometric analysis (reference value: 12.49 %); assay type: functional
HeLa [7] = experiment: Induction of cell cycle arrest in human Hela cells assessed as decrease in cdc2 expression measured after 24 hrs by Western blot analysis relative to control; assay type: functional, cell-based; conditions: dose 30-120 nM
Summary of the method: (§2)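 HeLa cells treated as for cell-cycle analysis (30, 60, 120 nM, 24 h), then lysed and protein quantified. Lysates boiled 5 min, run on SDS-PAGE and transferred to PVDF. Membranes blocked in 5% skim milk 1 h at RT, primary antibodies overnight at 4 °C, β-actin/GAPDH as loading controls. Secondary antibody 1:4000 for 2 h at RT. Mean ± SD of three independent experiments.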

HeLa [8] = experiment: Cell cycle arrest in human HeLa cells assessed as increase in cells accumulation at G2/M phase at 60 nM measured after 24 hrs by propidium iodide staining based flow cytometric analysis (reference value: 12.49 %); assay type: functional
HeLa [9] = experiment: Induction of apoptosis in human HeLa cells assessed as necrotic cells at 120 nM after 24 hrs by AnnexinV/PI-staining based flow cytometry (reference value: 0.093 %)
HeLa [10] = experiment: Cell cycle arrest in human HeLa cells assessed as increase in cells accumulation at S phase at 60 nM measured after 24 hrs by propidium iodide staining based flow cytometric analysis (reference value: 20.29 %); assay type: functional
HeLa [11] = experiment: Cell cycle arrest in human HeLa cells assessed as increase in cells accumulation at G0/G1 phase at 120 nM measured after 24 hrs by propidium iodide staining based flow cytometric analysis (reference value: 67.22 %); assay type: functional
HeLa [12] = experiment: Induction of apoptosis in human HeLa cells assessed as necrotic cells at 60 nM after 24 hrs by AnnexinV/PI-staining based flow cytometry (reference value: 0.093 %)
HeLa [13] = experiment: Induction of apoptosis in human HeLa cells assessed as necrotic cells at 30 nM after 24 hrs by AnnexinV/PI-staining based flow cytometry (reference value: 0.093 %)
HeLa [14] = experiment: Induction of apoptosis in human HeLa cells assessed as increase in cleaved PARP level incubated for 24 hrs by Western blot analysis; assay type: functional, cell-based; summary of the method: as §2
HeLa [15] = experiment: Cell cycle arrest in human HeLa cells assessed as increase in cells accumulation at G0/G1 phase at 60 nM measured after 24 hrs by propidium iodide staining based flow cytometric analysis (reference value: 49.85 %); assay type: functional
HeLa [16] = experiment: Induction of apoptosis in human HeLa cells assessed as late apoptotic cells at 30 nM after 24 hrs by AnnexinV/PI-staining based flow cytometry (reference value: 0.884 %)
HeLa [17] = experiment: Induction of apoptosis in human HeLa cells assessed as early apoptotic cells at 30 nM after 24 hrs by AnnexinV/PI-staining based flow cytometry (reference value: 2.87%)
Tubulin (Homo sapiens) [18] = target: T1, Tubulin (Homo sapiens); experiment: Inhibition of […]colchicine binding to tubulin (unknown origin) at 4 uM incubated for 45 mins by fluorescence assay relative to control; assay type: protein-complex assay
Summary of the method: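 Tubulin (4 µM) preincubated 45 min at 37 °C with test agent (20–80 µM), then colchicine (4 µM) added. After a further 45 min at 37 °C, fluorescence read at excitation 340 nm and emission 435 nm, with buffer blank subtracted.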

HeLa [19] = experiment: Cell cycle arrest in human HeLa cells assessed as increase in cells accumulation at S phase at 120 nM measured after 24 hrs by propidium iodide staining based flow cytometric analysis (reference value: 20.29 %); assay type: functional
HeLa [20] = experiment: Induction of cell cycle arrest in human Hela cells assessed as increase in cyclin B1 expression measured after 24 hrs by Western blot analysis relative to control; assay type: functional, cell-based; conditions: dose 30-120 nM; summary of the method: as §2
HeLa [21] = experiment: Induction of apoptosis in human HeLa cells assessed as late apoptotic cells at 120 nM after 24 hrs by AnnexinV/PI-staining based flow cytometry (reference value: 0.884 %)
HeLa [22] = experiment: Induction of apoptosis in human HeLa cells assessed as effect on Bax level incubated for 24 hrs by Western blot analysis; assay type: functional, cell-based; summary of the method: as §2
HeLa [23] = experiment: Cell cycle arrest in human HeLa cells assessed as increase in cells accumulation at G0/G1 phase at 30 nM measured after 24 hrs by propidium iodide staining based flow cytometric analysis (reference value: 67.22 %); assay type: functional
HeLa [24] = experiment: Cell cycle arrest in human HeLa cells assessed as increase in cells accumulation at S phase at 30 nM measured after 24 hrs by propidium iodide staining based flow cytometric analysis (reference value: 20.29 %); assay type: functional
HeLa [25] = experiment: Induction of apoptosis in human HeLa cells assessed as late apoptotic cells at 60 nM after 24 hrs by AnnexinV/PI-staining based flow cytometry (reference value: 0.884 %)

IC50 (HeLa [1]): > 30 µM
Structure (SMILES): COc1cc(-c2nc3nccc(-c4ccc(C)cc4)n3n2)cc(OC)c1OC

IC50 (HeLa [1]): > 30 µM
Structure (SMILES): COc1cc(-c2nc3nccc(-c4cc(OC)c(OC)c(OC)c4)n3n2)cc(OC)c1OC

IC50 (HeLa [1]): > 30 µM
Structure (SMILES): COc1cc(-c2nc3nccc(-c4ccc([N+](=O)[O-])cc4)n3n2)cc(OC)c1OC

IC50 (T47D): > 100 µM
IC50 (HeLa [1]): 0.4 µM
IC50 (HT-29): 11.5 µM
IC50 (HCT-116): 91.1 µM
IC50 (A549): > 100 µM
IC50 (HepG2): 41.2 µM
inhibition (Tubulin (Homo sapiens) [2]): 12%
Structure (SMILES): COc1ccc(-c2ccnc3nc(-c4cc(OC)c(OC)c(OC)c4)nn23)cc1N
IC50 (HEK293): > 100 µM

IC50 (HeLa [1]): > 30 µM
Structure (SMILES): COc1cc(-c2nc3nccc(-c4cccs4)n3n2)cc(OC)c1OC

IC50 (T47D): 6.51 µM
IC50 (Tubulin): 12.2 µM
IC50 (HeLa [1]): 0.11 µM
IC50 (HT-29): 83 µM
IC50 (HCT-116): > 100 µM
IC50 (A549): 18.9 µM
IC50 (HepG2): 21.1 µM
inhibition (Tubulin (Homo sapiens) [2]): 49%
Structure (SMILES): COc1ccc(-c2nc3nccc(-c4cc(OC)c(OC)c(OC)c4)n3n2)cc1N
IC50 (HEK293): > 100 µM

IC50 (HeLa [1]): > 30 µM
Structure (SMILES): COc1cc(-c2nc3nccc(-c4ccccc4C)n3n2)cc(OC)c1OC

IC50 (HeLa [1]): > 30 µM
Structure (SMILES): COc1ccc(-c2ccnc3nc(-c4cc(OC)c(OC)c(OC)c4)nn23)cc1OC

IC50 (HeLa [1]): 22.2 µM
Structure (SMILES): COc1cc(-c2nc3nccc(-c4ccc(NC(C)=O)cc4)n3n2)cc(OC)c1OC

IC50 (T47D): 3.49 µM
IC50 (Tubulin): 1.3 µM
IC50 (HeLa [1]): 0.06 µM
IC50 (HT-29): 0.24 µM
inhibition (Tubulin (Homo sapiens) [18]): Dose-Dependent Effect
IC50 (HCT-116): 18.4 µM
IC50 (A549): 6.05 µM
IC50 (HepG2): 14.7 µM
inhibition (Tubulin (Homo sapiens) [2]): 94%
Structure (SMILES): COc1ccc(-c2nc3nccc(-c4cc(OC)c(OC)c(OC)c4)n3n2)cc1O
Activity (HeLa [3]): 10.5%
IC50 (HEK293): > 100 µM
Activity (HeLa [4]): 14.3%
Activity (HeLa [5]): 46.82%
Activity (HeLa [6]): 16.18%
Activity (HeLa [7]): Active
Activity (HeLa [8]): 22.81%
Activity (HeLa [9]): 2.37%
Activity (HeLa [10]): 27.84%
Activity (HeLa [11]): 29.01%
Activity (HeLa [12]): 1.07%
Activity (HeLa [13]): 0.329%
Activity (HeLa [14]): Active
Activity (HeLa [15]): 49.85%
Activity (HeLa [16]): 5.61%
Activity (HeLa [17]): 8.5%
Activity (HeLa [19]): 24.67%
Activity (HeLa [20]): Dose-Dependent Effect
Activity (HeLa [21]): 19.3%
Activity (HeLa [22]): inactive
Activity (HeLa [23]): 66.03%
Activity (HeLa [24]): 17.79%
Activity (HeLa [25]): 8.85%

IC50 (HeLa [1]): > 30 µM
Structure (SMILES): COc1cc(-c2ccnc3nc(-c4ccc(Cl)c(Cl)c4)nn23)cc(OC)c1OC

IC50 (HeLa [1]): > 30 µM
Structure (SMILES): COC(=O)c1ccc(-c2ccnc3nc(-c4cc(OC)c(OC)c(OC)c4)nn23)cc1

IC50 (HeLa [1]): > 30 µM
Structure (SMILES): COc1cc(-c2nc3nccc(-c4cc5ccccc5oc4=O)n3n2)cc(OC)c1OC

IC50 (HeLa [1]): > 30 µM
Structure (SMILES): COc1ccc(-c2ccnc3nc(-c4cc(OC)c(OC)c(OC)c4)nn23)cc1F

— ChEMBL document CHEMBL4837193 (Eur J Med Chem, 2021)
